# Test results as given in ChEMBL document CHEMBL1134466 (J Med Chem, 2001).
# Legend:
# Mus musculus [1] = assay: Antitumor activity against B16 murine melanoma at a dose of 100 mg/kg (ip) measured as percent weight change on day 8; assay type: functional
# Outline: (§1)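 Female B6D2F1 mice given 0.2 mL fresh B16 tumor brei ip (day 0), from sc-grown B16 in the same strain. Randomized 10/group and dosed ip on days 1-5 in 0.2 mL 1:2:7 Cremophor:ethanol:saline, freshly made. Mice monitored daily and weighed twice weekly; weight change taken on day 8. T/C = 100% × MST treated/control. 60-day survivors counted as long-term and excluded from MST.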
# Mus musculus [2] = assay: Antitumor activity against B16 murine melanoma at a dose of 100 mg/kg (ip) measured as 60-day survivors (% LTS); assay type: functional; outline: as §1
# Mus musculus [3] = assay: Toxicity to bone marrow granulocyte/macrophage progenitors per femur at a dose of 100 mg/kg (ip); assay type: functional
# Outline: (§2)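 Male B6D2F1 mice (5/group) given drug or vehicle ip, single dose or daily ×5. Femoral marrow harvested 24 h after the last dose and plated at 2 × 10^4 viable nucleated cells/mL in methylcellulose (0.8%) medium with 20% FBS and 10% pokeweed mitogen-stimulated spleen-conditioned medium. Cultured 7 days at 37 °C, 5% CO2; colonies >50 cells counted. Mean colonies given as % of control per femur, mean ± SEM.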
# Mus musculus [4] = assay: (§3) Toxicity to bone marrow granulocyte/macrophage progenitors per femur at a dose of 150 mg/kg (ip); assay type: functional; outline: as §2
# Mus musculus [5] = assay: Antitumor activity in MX-1 Xenograft Model at a dose of 50 mg/kg (ip) measured as number of mice with partial tumor regression; assay type: functional
# Outline: (§4)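 Nude mice implanted sc by trocar in right foreflank with 1-2 mm3 MX-1 fragments. At ca. 5 × 5 mm (~10 days), pair-matched into groups of 10. Dosed ip days 1-5 in 0.2 mL 1:2:7 Cremophor:ethanol:saline. Weights and caliper measurements taken twice weekly; weight change on day 8. GI = 100% × (1 − tumor weight treated/control). Partial shrinkage = final tumor weight below day-1 weight; complete = tumor gone.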
# Mus musculus [6] = assay: Antitumor activity in MX-1 Xenograft Model at a dose of 50 mg/kg (ip) measured as number of mice with complete tumor regression; assay type: functional; outline: as §4
# Mus musculus [7] = assay: Antitumor activity in MX-1 Xenograft Model at a dose of 50 mg/kg (ip) measured as percent weight change on day 8; assay type: functional; outline: as §4
# Mus musculus [8] = assay: (§5) Toxicity to bone marrow granulocyte/macrophage progenitors per femur at a dose of 200 mg/kg (ip); assay type: functional; outline: as §2
# Mus musculus [9] = assay: Antitumor activity against B16 murine melanoma at a dose of 100 mg/kg (ip) measured as increased life span (% T/C); assay type: functional; outline: as §1
# Mus musculus [10] = assay: Antitumor activity in MX-1 Xenograft Model at a dose of 50 mg/kg (ip) measured as percent growth inhibition; assay type: functional; details: read-out: GI; outline: as §4
# Mus musculus [11] = assay: Antitumor activity against B16 murine melanoma at a dose of 7.5 mg/kg (ip) measured as 60-day survivors (% LTS); assay type: functional; outline: as §1
# Mus musculus [12] = assay: Antitumor activity against B16 murine melanoma at a dose of 50 mg/kg (ip) measured as percent weight change on day 8; assay type: functional; outline: as §1
# Mus musculus [13] = assay: Antitumor activity against B16 murine melanoma at a dose of 50 mg/kg (ip) measured as 60-day survivors (% LTS); assay type: functional; outline: as §1
# Mus musculus [14] = assay: Antitumor activity against B16 murine melanoma at a dose of 50 mg/kg (ip) measured as increased life span (% T/C); assay type: functional; outline: as §1
# Mus musculus [15] = assay: Antitumor activity in MX-1 Xenograft Model at a dose of 25 mg/kg (ip) measured as number of mice with partial tumor regression; assay type: functional; outline: as §4
# Mus musculus [16] = assay: Antitumor activity against B16 murine melanoma at a dose of 7.5 mg/kg (ip) measured as percent weight change on day 8; assay type: functional; outline: as §1
# Mus musculus [17] = assay: Antitumor activity against B16 murine melanoma at a dose of 7.5 mg/kg (ip) measured as increased life span (% T/C); assay type: functional; outline: as §1
# Mus musculus [18] = assay: Antitumor activity in MX-1 Xenograft Model at a dose of 25 mg/kg (ip) measured as percent growth inhibition; assay type: functional; details: read-out: GI; outline: as §4
# Mus musculus [19] = assay: Antitumor activity in MX-1 Xenograft Model at a dose of 25 mg/kg (ip) measured as number of mice with complete tumor regression; assay type: functional; outline: as §4
# Mus musculus [20] = assay: as §5; assay type: organism-based; parameters: dose 200 mg/kg; details: in vivo; outline: as §2
# Mus musculus [21] = assay: as §3; assay type: organism-based; parameters: dose 150 mg/kg; details: in vivo; outline: as §2
# Mus musculus [22] = assay: Toxicity to bone marrow granulocyte/macrophage progenitors per femur at a dose of 50 mg/kg (ip); assay type: functional; outline: as §2
# Mus musculus [23] = assay: Antitumor activity against B16 murine melanoma at a dose of 5 mg/kg (ip) measured as 60-day survivors (% LTS); assay type: functional; outline: as §1
# Mus musculus [24] = assay: Antitumor activity against B16 murine melanoma at a dose of 5 mg/kg (ip) measured as increased life span (% T/C); assay type: functional; outline: as §1
SMILES,Control (Mus musculus [3]),Control (Mus musculus [4]),No. partial (Mus musculus [5]),No. total (Mus musculus [6]),Weight change (Mus musculus [7]),inhibition in vivo at 50 mg/kg (Mus musculus [10]),Weight change (Mus musculus [12]),LTS (Mus musculus [13]),T/C (Mus musculus [14]),Control (Mus musculus [22]),further results
O=[N+]([O-])c1ccc(COP(=O)(N(CCCl)CCCl)N(CCCl)CCCl)o1,100%,104%,7,0,2%,99%,,,,,Weight change (Mus musculus [1]): 6%; LTS (Mus musculus [2]): 10%; Control (Mus musculus [8]): 26%; T/C (Mus musculus [9]): 172%
O=[N+]([O-])c1ccc(COP(=O)(N(CCCl)CCCl)N(CCCl)CCCl)s1,,,,,1%,,8%,0%,166%,,LTS (Mus musculus [11]): 20%; No. partial (Mus musculus [15]): 10; Weight change (Mus musculus [16]): 10%; T/C (Mus musculus [17]): 248%; inhibition in vivo at 25 mg/kg (Mus musculus [18]): > 99%; No. total (Mus musculus [19]): 0; Control (Mus musculus [20]): 81%; Control (Mus musculus [21]): 106%
O=[N+]([O-])c1ccc(COP(=O)(N(CCBr)CCBr)N(CCBr)CCBr)o1,32%,23%,6,4,11%,> 99%,11%,0%,202%,102%,
O=[N+]([O-])c1ccc(COP(=O)(N(CCBr)CCBr)N(CCBr)CCBr)s1,64%,,,,,,10%,,,93%,LTS (Mus musculus [23]): 0%; T/C (Mus musculus [24]): 185%
